Test results published in paper PMC8992012 (Bioorganic & medicinal chemistry, 2021).
Entries after “also recorded” stand apart in the source; their conditions may differ.

Tests used:
NF-κB [1] = test: NF-κB activation using THP1-Blue NF-κB cells; format: cell-based, human; settings: for EC50: read-out: EC50 NF-κB induction in the presence of LPS, with LPS (10 ng/mL), THP1-Blue NF-κB cells, SEAP; for EC50 / NF-κB activity (in words, SAR text to Table 1): 20h; for NF-κB activity (in words, SAR text to Table 1): compound alone, 5 μM; for NF-κB induction in the presence of LPS (in words, Fig. 6): compared to compound 1
In short: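 THP1-Blue NF-κB cells carry a stably integrated NF-κB-inducible SEAP. They were plated at 10^5 cells/well in RPMI with 10% FBS, penicillin, streptomycin and Normocin, then treated for 20 h with 5 μM test compound (0.5% DMSO final), alone or with LPS at 10 ng/mL. Supernatant SEAP was read colorimetrically at 630 nm. Signals were two-point normalized: baseline (vehicle or LPS) 100%, reference hit 200%.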

IL-8 = IL-8 release in THP-1 cells; format: cell-based, human; settings: 5 μM compound; for IL-8 induction with LPS: LPS 1 ng/mL, compared to Veh+LPS; for IL-8 induction, compound alone: without LPS, compared to Veh
In short: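 THP-1 cells were exposed overnight to 5 μM test compound or vehicle (0.5% DMSO), with or without LPS at 1 ng/mL. Secreted IL-8 in a portion of the supernatant was quantified by ELISA.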

NF-κB [2] = test: Confirmatory kinetic screening, cell-based NF-κB FRET assay with LPS; design: species or system human; settings: 12h incubation, 21 HTS actives

SMILES	EC50 (NF-κB [1])	IL-8 induction with LPS (IL-8)	IL-8 induction, compound alone (IL-8)	NF-κB enhancement activity at 12h in the presence of LPS (NF-κB [2])	NF-κB activity (in words, SAR text to Table 1) (NF-κB [1])	NF-κB induction in the presence of LPS (in words, Fig. 6) (NF-κB [1])
Cc1ccc(C)c(-c2csc(NC(=O)c3ccc(S(=O)(=O)N4CCCCC4)cc3)n2)c1 [Compound 1, N-(4-(2,5-dimethylphenyl)thiazol-2-yl)-4-(piperidin-1-ylsulfonyl)benzamide]	2300 nM	significantly enhanced	induced IL-8	most potent	–	–
Cc1ccc(Br)c(-c2csc(NC(=O)c3ccc(S(=O)(=O)N4CCCCC4)cc3)n2)c1 [Compound 12d, N-(4-(2-bromo-5-methylphenyl)thiazol-2-yl)-4-(piperidin-1-ylsulfonyl)benzamide]	4500 nM	significantly enhanced	induced IL-8	–	active; also recorded: most active	–
C#CC1CCN(S(=O)(=O)c2ccc(C(=O)Nc3nc(-c4cc(C)ccc4C)cs3)cc2)CC1 [Compound 68d, N-(4-(2,5-dimethylphenyl)thiazol-2-yl)-4-((4-ethynylpiperidin-1-yl)sulfonyl)benzamide]	–	–	–	–	–	modestly active
C#CC1CCN(S(=O)(=O)c2ccc(C(=O)Nc3nc(-c4cc(N=[N+]=[N-])ccc4C)cs3)cc2)CC1 [Compound 69, N-(4-(5-azido-2-methylphenyl)thiazol-2-yl)-4-((4-ethynylpiperidin-1-yl)sulfonyl)benzamide]	–	–	–	–	–	perfect overlapping dose-response curve

Second part, led by results:

EC50 (NF-κB [1])	SMILES	IL-8 induction with LPS (IL-8)	IL-8 induction, compound alone (IL-8)	NF-κB enhancement activity at 12h in the presence of LPS (NF-κB [2])	NF-κB activity (in words, SAR text to Table 1) (NF-κB [1])	NF-κB induction in the presence of LPS (in words, Fig. 6) (NF-κB [1])
1700 nM	CCCC#Cc1sc(NC(=O)c2ccc(S(=O)(=O)N3CCCCC3)cc2)nc1-c1cc(C)ccc1C [Compound 18q, N-(4-(2,5-dimethylphenyl)-5-(pent-1-yn-1-yl)thiazol-2-yl)-4-(piperidin-1-ylsulfonyl)benzamide]	significantly enhanced	induced IL-8	–	very potent; also recorded: most active	–
900 nM	CCCC1CCN(S(=O)(=O)c2ccc(C(=O)Nc3nc(-c4cc(C)ccc4C)cs3)cc2)CC1 [Compound 54h, N-(4-(2,5-dimethylphenyl)thiazol-2-yl)-4-((4-propylpiperidin-1-yl)sulfonyl)benzamide]	significantly enhanced	induced IL-8	–	very potent; also recorded: most active	–
